{
  "source": "ChEMBL document CHEMBL1132235",
  "about": "“Thioamides: synthesis, stability, and immunological activities of thioanalogues of Imreg. Preparation of new thioacylating agents using fluorobenzimidazolone derivatives” (1999)",
  "key": {"Mus musculus [1]": {"system": "Mus musculus", "assay": "In vivo functional activity against spleen Immunophenotyping in mice at 50 mg/kg dose using TCR+ as cell subset", "in_short": "(§1)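 Female C57BL/6 mice, 6–8 weeks old, groups of seven, dosed i.p. once daily for four consecutive days (0, 50, 100 or 125 mg/kg) and sacrificed on day 5. Blood and spleen cells were lysed in ACK buffer (pH 7.3, 5 min), washed in PBS and stained 45 min on ice with FITC/PE surface-marker antibodies. Cells were fixed in 1% paraformaldehyde and read by flow cytometry. Values are relative subset percentages, compared by unpaired t test.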"}, "Mus musculus [2]": {"system": "Mus musculus", "assay": "In vivo functional activity against Blood Immunophenotyping in mice at 125 mg/kg dose using CD4+CD45+ as cell subset", "in_short": "as §1"}, "Mus musculus [3]": {"system": "Mus musculus", "assay": "In vivo functional activity against spleen Immunophenotyping in mice at 100 mg/kg dose using LY5+ as cell subset", "in_short": "as §1"}, "Mus musculus [4]": {"system": "Mus musculus", "assay": "In vivo functional activity against spleen Immunophenotyping in mice at 0 mg/kg dose using CD8+CD45+ as cell subset", "in_short": "as §1"}, "Mus musculus [5]": {"system": "Mus musculus", "assay": "In vivo functional activity against spleen Immunophenotyping in mice at 50 mg/kg dose using CD4+CD45+ as cell subset", "in_short": "as §1"}, "Mus musculus [6]": {"system": "Mus musculus", "assay": "In vivo functional activity against Blood Immunophenotyping in mice at 125 mg/kg dose using NK+ as cell subset", "in_short": "as §1"}, "Mus musculus [7]": {"system": "Mus musculus", "assay": "In vivo functional activity against spleen Immunophenotyping in mice at 0 mg/kg dose using LY5+ as cell subset", "in_short": "as §1"}, "Mus musculus [8]": {"system": "Mus musculus", "assay": "In vivo functional activity against spleen Immunophenotyping in mice at 125 mg/kg dose using NK+CD3+ as cell subset", "in_short": "as §1"}, "Mus musculus [9]": {"system": "Mus musculus", "assay": "In vivo functional activity against spleen Immunophenotyping in mice at 0 mg/kg dose using CD4+CD45+ as cell subset", "in_short": "as §1"}, "Mus musculus [10]": {"system": "Mus musculus", "assay": "In vivo functional activity against spleen Immunophenotyping in mice at 100 mg/kg dose using CD4+CD45+ as cell subset", "in_short": "as §1"}, "Mus musculus [11]": {"system": "Mus musculus", "assay": "In vivo functional activity against Blood Immunophenotyping in mice at 50 mg/kg dose using CD4+CD45+ as cell subset", "in_short": "as §1"}, "Mus musculus [12]": {"system": "Mus musculus", "assay": "In vivo functional activity against spleen Immunophenotyping in mice at 125 mg/kg dose using LY5+ as cell subset", "in_short": "as §1"}, "Mus musculus [13]": {"system": "Mus musculus", "assay": "In vivo functional activity against Blood Immunophenotyping in mice at 100 mg/kg dose using CD4+CD45+ as cell subset (value in parentheses indicate P value)", "in_short": "as §1"}, "Mus musculus [14]": {"system": "Mus musculus", "assay": "In vivo functional activity against spleen Immunophenotyping in mice at 0 mg/kg dose using NK+CD3+ as cell subset", "in_short": "as §1"}, "Mus musculus [15]": {"system": "Mus musculus", "assay": "In vivo functional activity against spleen Immunophenotyping in mice at 0 mg/kg dose using TCR+ as cell subset", "in_short": "as §1"}, "Mus musculus [16]": {"system": "Mus musculus", "assay": "In vivo functional activity against Blood Immunophenotyping in mice at 0 mg/kg dose using NK+ as cell subset", "in_short": "as §1"}, "Mus musculus [17]": {"system": "Mus musculus", "assay": "In vivo functional activity against spleen Immunophenotyping in mice at 100 mg/kg dose using CD8+CD45+ as cell subset", "in_short": "as §1"}, "Mus musculus [18]": {"system": "Mus musculus", "assay": "In vivo functional activity against Blood Immunophenotyping in mice at 100 mg/kg dose using NK+ as cell subset", "in_short": "as §1"}, "Mus musculus [19]": {"system": "Mus musculus", "assay": "In vivo functional activity against Blood Immunophenotyping in mice at 0 mg/kg dose using CD4+CD45+ as cell subset", "in_short": "as §1"}, "Mus musculus [20]": {"system": "Mus musculus", "assay": "In vivo functional activity against spleen Immunophenotyping in mice at 125 mg/kg dose using TCR+ as cell subset", "in_short": "as §1"}, "Mus musculus [21]": {"system": "Mus musculus", "assay": "In vivo functional activity against spleen Immunophenotyping in mice at 100 mg/kg dose using TCR+ as cell subset", "in_short": "as §1"}, "Mus musculus [22]": {"system": "Mus musculus", "assay": "In vivo functional activity against spleen Immunophenotyping in mice at 100 mg/kg dose using NK+CD3+ as cell subset", "in_short": "as §1"}, "Mus musculus [23]": {"system": "Mus musculus", "assay": "In vivo functional activity against spleen Immunophenotyping in mice at 125 mg/kg dose using CD8+CD45+ as cell subset", "in_short": "as §1"}, "Mus musculus [24]": {"system": "Mus musculus", "assay": "In vivo functional activity against spleen Immunophenotyping in mice at 50 mg/kg dose using CD8+CD45+ as cell subset", "in_short": "as §1"}, "Mus musculus [25]": {"system": "Mus musculus", "assay": "In vivo functional activity against Blood Immunophenotyping in mice at 50 mg/kg dose using NK+ as cell subset", "in_short": "as §1"}, "Mus musculus [26]": {"system": "Mus musculus", "assay": "In vivo functional activity against spleen Immunophenotyping in mice at 50 mg/kg dose using NK+CD3+ as cell subset", "in_short": "as §1"}, "Mus musculus [27]": {"system": "Mus musculus", "assay": "In vivo functional activity against spleen Immunophenotyping in mice at 50 mg/kg dose using LY5+ as cell subset", "in_short": "as §1"}, "Mus musculus [28]": {"system": "Mus musculus", "assay": "In vivo functional activity against spleen Immunophenotyping in mice at 125 mg/kg dose using CD4+CD45+ as cell subset", "in_short": "as §1"}},
  "data": [
    {"smiles": "N[C@@H](Cc1ccc(O)cc1)/C(S)=N/CC(=O)NCC(=O)O", "values": [
      {"measurement": "Activity", "setting": "Mus musculus [1]", "result": 59.07},
      {"measurement": "Activity", "setting": "Mus musculus [2]", "result": 28.89},
      {"measurement": "Activity", "setting": "Mus musculus [3]", "result": 40.79},
      {"measurement": "Activity", "setting": "Mus musculus [4]", "result": 4.97},
      {"measurement": "Activity", "setting": "Mus musculus [5]", "result": 43.1},
      {"measurement": "Activity", "setting": "Mus musculus [6]", "result": 6.29},
      {"measurement": "Activity", "setting": "Mus musculus [7]", "result": 38.03},
      {"measurement": "Activity", "setting": "Mus musculus [8]", "result": 3.37},
      {"measurement": "Activity", "setting": "Mus musculus [9]", "result": 41.73},
      {"measurement": "Activity", "setting": "Mus musculus [10]", "result": 34.63},
      {"measurement": "Activity", "setting": "Mus musculus [11]", "result": 23.94},
      {"measurement": "Activity", "setting": "Mus musculus [12]", "result": 50.71},
      {"measurement": "Activity", "setting": "Mus musculus [13]", "result": 22.9},
      {"measurement": "Activity", "setting": "Mus musculus [14]", "result": 2.37},
      {"measurement": "Activity", "setting": "Mus musculus [15]", "result": 58.54},
      {"measurement": "Activity", "setting": "Mus musculus [16]", "result": 8},
      {"measurement": "Activity", "setting": "Mus musculus [17]", "result": 6.93},
      {"measurement": "Activity", "setting": "Mus musculus [18]", "result": 5.84},
      {"measurement": "Activity", "setting": "Mus musculus [19]", "result": 22.56},
      {"measurement": "Activity", "setting": "Mus musculus [20]", "result": 43.59},
      {"measurement": "Activity", "setting": "Mus musculus [21]", "result": 52.63},
      {"measurement": "Activity", "setting": "Mus musculus [22]", "result": 2.99},
      {"measurement": "Activity", "setting": "Mus musculus [23]", "result": 5.46},
      {"measurement": "Activity", "setting": "Mus musculus [24]", "result": 5.77},
      {"measurement": "Activity", "setting": "Mus musculus [25]", "result": 6.37},
      {"measurement": "Activity", "setting": "Mus musculus [26]", "result": 2.7},
      {"measurement": "Activity", "setting": "Mus musculus [27]", "result": 38.56},
      {"measurement": "Activity", "setting": "Mus musculus [28]", "result": 31.93}
    ]}
  ]
}
